Results: ChEMBL document CHEMBL1139000, “N-Glycosyl-thiophene-2-carboxamides: effects on endothelial cell growth in the presence and absence of bFGF--a significant increase in potency using per-O-acetylated sugar analogues” (2006)
Calls of active or inactive are those of the source. No cut-off for these calls is given here.

What was measured:
[1] = test system: AEC; assay: Antiproliferative activity against 10% FBS-induced BAEC at 500 uM after 24 hrs assessed by inhibition of [3H]thymidine uptake relative to control; format: functional, Bos taurus; parameters: scale not given: the % may be the effect or the level left
Method in brief: (§1)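 Bovine aortic endothelial cells seeded at 30,000 cells/well in complete medium (10% foetal bovine serum) and allowed 24 h adhesion. Compounds then added and cells cultured 20 h at 37 °C, 5% CO2. [3H]thymidine pulse for a further 4 h (24 h total exposure). Cells lysed with 0.1 N NaOH and incorporated label counted by scintillation. Values are % of control-treated cells, mean ± SEM of three separate experiments, each in triplicate.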

[2] = test system: AEC; assay: Antiproliferative activity against 10% FBS-induced BAEC at 100 uM after 24 hrs assessed by inhibition of [3H]thymidine uptake; format: functional, Bos taurus; parameters: scale not given: the % may be the effect or the level left; method in brief: as §1
[3] = test system: AEC; assay: Antiproliferative activity against 10% FBS-induced BAEC at 500 uM after 24 hrs assessed by inhibition of [3H]thymidine uptake; format: functional, Bos taurus; parameters: scale not given: the % may be the effect or the level left; method in brief: as §1
[4] = test system: AEC; assay: Antiproliferative activity against 10% FBS-induced BAEC at 3.3 uM after 24 hrs assessed by inhibition of [3H]thymidine uptake; format: functional, cell-based; conditions: Bos taurus; method in brief: as §1
[5] = test system: AEC; assay: Antiproliferative activity against bFGF-stimulated BAEC at 80 uM after 48 hrs assessed by inhibition of [3H]thymidine uptake; format: functional, cell-based; conditions: Bos taurus
Method in brief: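 BAECs seeded at 30,000 cells/well and starved 24 h in 0.5% foetal bovine serum. Then incubated 48 h with bFGF (10 ng/mL) with or without compound. [3H]thymidine (2 µCi/mL) added for the last 4 h. Lysis in 0.1 N NaOH, scintillation counting. Triplicate values from three separate experiments; Student's t test against control and against bFGF treatment.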

[6] = test system: AEC; assay: Antiproliferative activity against 10% FBS-induced BAEC at 16 uM after 24 hrs assessed by inhibition of [3H]thymidine uptake; format: functional, Bos taurus; parameters: scale not given: the % may be the effect or the level left; method in brief: as §1
[7] = test system: AEC; assay: Antiproliferative activity against 10% FBS-induced BAEC at 80 uM after 24 hrs assessed by inhibition of [3H]thymidine uptake; format: functional, Bos taurus; parameters: scale not given: the % may be the effect or the level left; method in brief: as §1
[8] = test system: AEC; assay: Antiproliferative activity against 10% FBS-induced BAEC upto 80 uM after 24 hrs assessed by inhibition of [3H]thymidine uptake; format: functional, cell-based; conditions: Bos taurus; method in brief: as §1

`C#Cc1ccsc1C(=O)N[C@@H]1O[C@H](CO)[C@@H](O)[C@H](O)[C@H]1O` gave an Activity [1] of 79.75%.
`O=C(N[C@@H]1O[C@H](CO)[C@@H](O)[C@H](O)[C@H]1O)c1ccc(Br)s1` gave an Activity [1] of 65%.
`Cc1ccc(C(=O)N[C@@H]2O[C@H](CO)[C@@H](O)[C@H](O)[C@H]2O)s1` showed an Activity [1] of 83%.
Work on `O=C(N[C@@H]1O[C@H](CO)[C@@H](O)[C@H](O)[C@H]1O)c1sccc1Br` yielded an Activity [2] of 10%, an Activity [1] of 75.4% and an Activity [3] of 25%.
`Cc1ccsc1C(=O)N[C@@H]1O[C@H](CO)[C@@H](O)[C@H](O)[C@H]1O` gave an Activity [1] of 84%.
In the case of `CCc1ccc(C(=O)N[C@@H]2O[C@H](COC(C)=O)[C@@H](OC(C)=O)[C@H](OC(C)=O)[C@H]2OC(C)=O)s1`, the Activity [4] is reported as “inactive”, the Activity [5] is reported as “Active” and the Activity [6] is reported as 21%. For the same compound, the Activity [7] was 41%.
With `CCc1ccc(C(=O)N[C@@H]2O[C@H](CO)[C@@H](O)[C@H](O)[C@H]2O)s1` the Activity [8] was “inactive” and the Activity [1] was 80.3%.
`O=C(N[C@@H]1O[C@H](CO)[C@@H](O)[C@H](O)[C@H]1O)c1cccs1` was tested, and the Activity ([1]; Bos taurus) was “inactive”.
`C#Cc1csc(C(=O)N[C@@H]2O[C@H](CO)[C@@H](O)[C@H](O)[C@H]2O)c1` was tested, and the Activity [1] was 71%.
